Experimental findings from ChEMBL document CHEMBL1124869, “Synthesis and anti-HIV activity of several 2'-fluoro-containing pyrimidine nucleosides” (J Med Chem, 1990) are described below.

≈ marks a conversion by molar mass, not a printed value. Where “and” joins values, the source holds several entries; their conditions need not be identical. Equal values may be shown once.

For data set [1], the system named is CCRF-CEM. Kind of data set: Cellular toxicity was measured in CEM cells after 8 days.50 tissue culture infectious doses were used. Type of data set: functional, Homo sapiens.
For data set [2], the system named is CCRF-CEM. Kind of data set: Antiviral test was performed against HIV (LAV strain) on CEM cells using 50 tissue culture infectious units. The class given is functional. The conditions noted are these: Homo sapiens, read-out: ID50 (the source's name). Summed up:
(§1)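 CEM-SS T cells infected with HIV-1 LAV strain. Inoculum was 50 or 30 tissue culture infectious units, depending on the assay. Viral replication was read as p24 core antigen in the culture supernatant by sandwich ELISA. Activity is expressed as 50% inhibitory dose (ID50) and 50% tissue culture inhibitory dose (TCID50).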

Data set [3] has as its system CCRF-CEM. Put plainly: Antiviral test was performed against HIV (LAV strain) on CEM cells using 30 tissue culture infectious units. The class given is functional, Homo sapiens. The method, boiled down: as §1
The subject of data set [4] is T-cell. Put plainly: (§2) In vitro Antiviral activity against T-cell lines. The conditions noted are these: Homo sapiens, read-out: ID50 (the source's name). The class given is functional. The method, boiled down: (§3)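 Freshly isolated T cells were stimulated with PHA mitogen and then infected with HIV HTLV-IIIB. Antiviral endpoint was p24 antigen at 10 days postinfection. Cell viability served as the toxicity endpoint.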

Data set [5] relates to Mo. Put plainly: (§4) In vitro Antiviral activity against MO cell lines. The class given is functional. The settings on record: Homo sapiens, read-out: ID50 (the source's name). Summed up: (§5)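 Freshly isolated monocyte/macrophage cells were infected with the monocytotropic HIV Pan Data Strain (PDS). Antiviral endpoint was p24 viral antigen.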
The species entered for data set [6] is Homo sapiens. Kind of data set: Bone marrow toxicity was measured against human colony forming units-granulocyte monocyte (CFU-GM), concentration is 10.0 uM. Summed up: (§6)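 Colony formation by normal human granulocyte-monocyte progenitors (CFU-GM) was scored in the presence of 0.1, 1.0 or 10.0 μM drug. Results are given as percent colony survival relative to control, mean ± deviation.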

The test system of data set [7] is U-937. Put plainly: (§7) In vitro Antiviral activity against U937 cell lines. The class given is functional. The conditions noted are these: Homo sapiens, read-out: ID50 (the source's name).
For data set [8], the system named is Mo. The data set is described as §4. The class given is functional, Homo sapiens. The method, boiled down:
as §5

Data set [9] has as its system T-cell. The data set is described as §2. The class given is functional, Homo sapiens. The method, boiled down:
as §3

For data set [10], the system named is CCRF-CEM. Kind of data set: (§8) Antiviral test was performed against HIV (LAV strain) on CEM cells using 30 tissue culture infectious units. T. Type of data set: functional, Homo sapiens. The method, boiled down: as §1
For data set [11], the system named is PBL. Kind of data set: (§9) In vitro Antiviral activity against PBL cell lines. Type of data set: functional, Homo sapiens.
Data set [12] relates to PBL. The data set is described as §9. Type of data set: functional. The conditions noted are these: Homo sapiens, read-out: ID50.
The species entered for data set [13] is Homo sapiens. Put plainly: Bone marrow toxicity was measured against human colony forming units-granulocyte monocyte (CFU-GM), concentration is 1.0 uM. The method, boiled down:
as §6

For data set [14], the system named is U-937. Described as §7. The class given is functional, Homo sapiens.
Data set [15] relates to CCRF-CEM. Put plainly: Cellular toxicity was measured in CEM cells after 8 days. The class given is functional, Homo sapiens.
Data set [16] has as its system CCRF-CEM. Put plainly: (§10) In vitro antiviral activity against CEM cell lines. The class given is functional, Homo sapiens. Summed up:
as §1

For data set [17], the system named is T-cell. Kind of data set: (§11) In vitro antiviral activity against T-cells. The class given is functional, Homo sapiens. The method, boiled down:
as §3

In data set [18] the test system is U-937. Put plainly: (§12) In vitro antiviral activity against U937 cell lines. The class given is functional. The conditions noted are these: Homo sapiens, read-out: ID50 (the source's name).
The test system of data set [19] is T-cell. The data set is described as §11. Type of data set: functional. The settings on record: Homo sapiens, read-out: ID50 (the source's name). The method, boiled down: as §3
The nature of data set [20]: (§13) In vitro antiviral activity against (monocyte macrophages) cell lines. The class given is functional, Homo sapiens. Summed up:
as §5

The test system of data set [21] is U-937. The description is as §12. Type of data set: functional, Homo sapiens.
In data set [22] the test system is CCRF-CEM. The data set is described as §10. Type of data set: functional. The conditions noted are these: Homo sapiens, read-out: ID50 (the source's name). The method, boiled down:
as §1

Data set [23] deals with CCRF-CEM. The description is as §8. The class given is functional. The conditions noted are these: Homo sapiens, read-out: ID50 (the source's name). Summed up:
as §1

A short description of data set [24]: as §13. The class given is functional. The conditions noted are these: Homo sapiens; read-out: ID50 (the source's name). The method, boiled down: as §5
Data set [25] concerns PBL. Kind of data set: (§14) In vitro antiviral activity against PBL cell lines. Type of data set: functional. The conditions noted are these: Homo sapiens, read-out: ID50 (the source's name).
The test system of data set [26] is PBL. Described as §14. The class given is functional, Homo sapiens.

Regarding `Cc1cn([C@@H]2O[C@H](CO)C=C2F)c(=O)[nH]c1=O`, the “cytotoxic concentration in CEM cells” value in the data set on CCRF-CEM [1] is 9.7 µg/mL. In the data set with CCRF-CEM [2], the IC50 is > 25 µg/mL.
`Cc1cn([C@@H]2O[C@H](CO)[C@@H](N=[N+]=[N-])[C@H]2F)c(=O)[nH]c1=O`: the “cytotoxic concentration in CEM cells” value with CCRF-CEM [1] came out at 2.6 µg/mL. Also, the IC50 with CCRF-CEM [2] was > 28.5 µg/mL.
Turning to `Cc1cn([C@@H]2O[C@H](CO)C[C@H]2F)c(=O)[nH]c1=O`, in the data set on CCRF-CEM [3], the TCID50 is >25 µg/mL. Also, the IC50 in the data set with CCRF-CEM [2] was > 25 µg/mL.
In the case of `Nc1ccn([C@@H]2O[C@H](CO)C[C@@H]2F)c(=O)n1`, the IC50 was 0.33 µg/mL (≈ 1.44 µM) in the data set on T-cell [4]; 1 µg/mL (≈ 4.36 µM) in the data set with Mo [5]; 0.14 µg/mL (≈ 0.611 µM) in the data set with U-937 [7]; < 2 µg/mL in the data set with PBL [12]; 2.3 µg/mL (≈ 10 µM) with CCRF-CEM [2]. Further, the “cytotoxic concentration in CEM cells” value in the data set on CCRF-CEM [1] was >23 µg/mL and 61.9 µg/mL. Also, the Toxicity in the data set filed under Homo sapiens [6] stood at 0; in the data set listed under Homo sapiens [13], 37.6. For the same molecule, the TCID50 was determined as 3.3 µg/mL in the data set with Mo [8], 10 µg/mL in the data set on T-cell [9], 11 µg/mL in the data set on PBL [11] and 7.7 µg/mL with U-937 [14]. Moreover, the ID50 with CCRF-CEM [10] was found to be 0.9 µg/mL (≈ 3.93 µM).
For the molecule `Nc1ccn([C@@H]2O[C@H](CO)C=C2F)c(=O)n1`, the ID50 in the data set with CCRF-CEM [10] is 10.9 µg/mL (≈ 48 µM). Further, in the data set with CCRF-CEM [2], the IC50 worked out at 1.3 µg/mL (≈ 5.72 µM).
As to `O=c1ccn(C2OC(CO)CC2F)c(=O)[nH]1` (stereo not drawn), the “cytotoxic concentration in CEM cells” value in the data set with CCRF-CEM [1] was 57 µg/mL. Also, in the data set with CCRF-CEM [2], the IC50 was > 10 µg/mL.
For the molecule `Nc1ccn([C@H]2CC[C@@H](CO)O2)c(=O)n1` [ZALCITABINE], the TCID50 in the data set on CCRF-CEM [15] came out at 1.3 µg/mL. The IC50 with CCRF-CEM [2] came out at 0.007 µg/mL (≈ 0.0331 µM).
`Cc1cn([C@H]2C[C@H](N=[N+]=[N-])[C@@H](CO)O2)c(=O)[nH]c1=O` [ZIDOVUDINE]: the TCID50 was >3 µg/mL with CCRF-CEM [16]; 100 µg/mL in the data set with T-cell [17]; 10 µg/mL in data set [20]; 7.5 µg/mL in the data set with U-937 [21]; 3 µg/mL in the data set with PBL [26]. This molecule also had a Toxicity in the data set listed under Homo sapiens [6] of 23.6. Also, the IC50 in the data set with U-937 [18] worked out at 0.03 µg/mL (≈ 0.112 µM); with T-cell [19] it was 0.033 µg/mL (≈ 0.123 µM); in the data set on CCRF-CEM [22], 0.03 µg/mL (≈ 0.112 µM); in the data set on CCRF-CEM [23], 0.53 µg/mL (≈ 1.98 µM); in data set [24] it was 0.1 µg/mL (≈ 0.374 µM); in the data set with PBL [25] it was 0.0003 µg/mL (≈ 0.00112 µM). The IC50 with CCRF-CEM [2] is 0.08 µg/mL (≈ 0.299 µM).
